In ChEMBL document CHEMBL1127600, “Mercaptoacyl amino acid inhibitors of atriopeptidase. 1. Structure-activity relationship studies of methionine and S-alkylcysteine derivatives” (J Med Chem, 1994) one finds Delta blood pressure and IC50 data, which are given here for four compounds.

pIC50: −log10 of the molar value. Bounds are passed on as bounds.

Assay [1] relates to Rattus norvegicus. Briefly: Tested for in vivo Antihypertensive activity in DOCA rat by giving subcutaneous dose of 30 mg/kg. In kind it is functional. In short, it runs like this:
(§1)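 Male Sprague-Dawley rats (100–150 g) had DOCA-Na hypertension induced and were used 17–21 days later if mean BP was >150 mmHg. Rats were not fasted. Mean BP was recorded after 90-min equilibration. Dosing was sc in TRIS buffer (2 mL/kg) or po in 0.4% aqueous methylcellulose (4 mL/kg). The maximum BP fall over 4 h versus vehicle controls was taken, averaged over four or more animals.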

The subject of assay [2] is Rattus norvegicus. Briefly: In vivo potentiation of ANF Induced Hypotension in rat was determined by giving peroral dose of 10 mg/kg. In kind it is functional. Conditions: route oral.
Assay [3] has as its system Rattus norvegicus. Briefly: In vivo potentiation of ANF Induced Hypotension in rat was determined by giving peroral dose of 3 mg/kg. In kind it is functional. As to conditions: route oral.
The target in assay [4] is T1, Angiotensin-converting enzyme (Oryctolagus cuniculus, UniProt P12822).
T1 sequence (P12822 whole entry): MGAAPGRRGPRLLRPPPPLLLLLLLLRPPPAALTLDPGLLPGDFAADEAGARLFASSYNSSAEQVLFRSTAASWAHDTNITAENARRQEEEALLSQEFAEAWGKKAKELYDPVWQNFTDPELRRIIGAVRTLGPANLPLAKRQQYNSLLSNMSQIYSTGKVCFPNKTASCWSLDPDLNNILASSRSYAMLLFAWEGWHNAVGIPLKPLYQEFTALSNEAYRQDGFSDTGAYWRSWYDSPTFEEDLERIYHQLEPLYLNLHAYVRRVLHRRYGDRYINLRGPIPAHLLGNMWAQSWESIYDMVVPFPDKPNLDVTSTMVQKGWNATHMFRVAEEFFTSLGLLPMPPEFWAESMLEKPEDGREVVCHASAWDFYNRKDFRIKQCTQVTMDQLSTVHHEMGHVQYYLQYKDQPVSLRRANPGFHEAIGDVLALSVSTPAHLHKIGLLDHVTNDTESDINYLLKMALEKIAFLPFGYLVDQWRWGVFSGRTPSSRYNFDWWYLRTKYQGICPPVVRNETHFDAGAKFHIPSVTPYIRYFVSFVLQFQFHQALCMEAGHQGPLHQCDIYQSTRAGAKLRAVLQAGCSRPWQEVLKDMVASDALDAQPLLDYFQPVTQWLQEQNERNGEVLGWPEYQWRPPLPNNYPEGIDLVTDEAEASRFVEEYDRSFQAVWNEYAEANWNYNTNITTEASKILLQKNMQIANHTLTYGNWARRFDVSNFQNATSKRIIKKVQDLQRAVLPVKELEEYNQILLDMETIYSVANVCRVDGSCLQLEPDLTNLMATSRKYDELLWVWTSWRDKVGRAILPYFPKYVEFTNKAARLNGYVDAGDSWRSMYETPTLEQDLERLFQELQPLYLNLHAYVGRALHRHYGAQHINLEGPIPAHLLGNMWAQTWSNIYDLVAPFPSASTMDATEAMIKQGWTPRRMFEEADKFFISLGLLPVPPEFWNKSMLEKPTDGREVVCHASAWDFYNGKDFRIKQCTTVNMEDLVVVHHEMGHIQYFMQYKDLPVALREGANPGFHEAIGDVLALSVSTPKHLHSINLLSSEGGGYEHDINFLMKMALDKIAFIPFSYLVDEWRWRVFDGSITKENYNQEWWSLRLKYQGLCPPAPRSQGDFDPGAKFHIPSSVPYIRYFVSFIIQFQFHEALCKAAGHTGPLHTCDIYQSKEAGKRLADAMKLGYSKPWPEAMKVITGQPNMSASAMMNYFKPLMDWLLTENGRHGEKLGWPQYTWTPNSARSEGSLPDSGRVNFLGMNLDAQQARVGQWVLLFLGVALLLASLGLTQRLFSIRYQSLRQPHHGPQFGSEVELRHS
Briefly: Tested in vitro for its inhibitory activity against angiotensin converting enzyme.

Another assay deals with T2, Neprilysin (Oryctolagus cuniculus, UniProt P08049).
T2 sequence (P08049 whole entry): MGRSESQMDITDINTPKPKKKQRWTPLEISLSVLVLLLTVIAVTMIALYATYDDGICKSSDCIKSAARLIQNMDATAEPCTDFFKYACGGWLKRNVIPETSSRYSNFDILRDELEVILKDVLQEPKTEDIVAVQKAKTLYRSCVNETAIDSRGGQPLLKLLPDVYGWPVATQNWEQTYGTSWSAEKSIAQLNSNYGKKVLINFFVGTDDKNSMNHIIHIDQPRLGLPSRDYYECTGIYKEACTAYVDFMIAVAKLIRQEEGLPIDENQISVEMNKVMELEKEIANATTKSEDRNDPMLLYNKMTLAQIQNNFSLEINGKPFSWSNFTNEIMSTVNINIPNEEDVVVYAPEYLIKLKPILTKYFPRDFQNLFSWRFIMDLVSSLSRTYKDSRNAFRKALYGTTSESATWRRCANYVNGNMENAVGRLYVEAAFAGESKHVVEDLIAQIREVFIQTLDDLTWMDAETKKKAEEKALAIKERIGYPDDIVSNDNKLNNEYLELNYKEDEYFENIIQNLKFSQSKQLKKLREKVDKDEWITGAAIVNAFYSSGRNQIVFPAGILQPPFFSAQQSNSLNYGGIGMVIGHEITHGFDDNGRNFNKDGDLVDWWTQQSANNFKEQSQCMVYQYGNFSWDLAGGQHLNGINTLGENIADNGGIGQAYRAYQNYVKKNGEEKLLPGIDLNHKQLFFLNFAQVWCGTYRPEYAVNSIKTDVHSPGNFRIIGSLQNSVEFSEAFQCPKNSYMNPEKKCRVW
The assay is described as follows: In vitro inhibitory activity against neutral endopeptidase (NEP). The method in brief: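 Purified rabbit kidney NEP (EC 24.11) was the enzyme source, with [³H]Leu-enkephalin as the substrate.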

The subject of assay [5] is Rattus norvegicus. The assay is described as follows: Tested for in vivo Antihypertensive activity in DOCA rat by giving peroral dose of 3 mg/kg. The class given is functional. Conditions: route oral. The method in brief:
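Male Sprague-Dawley rats (100–150 g at preparation) made DOCA-Na hypertensive, used 17–21 days after induction if mean BP >150 mmHg, nonfasted. Drug given orally as solution or suspension in 0.4% aqueous methylcellulose (4 mL/kg). Mean BP recorded after 90-min equilibration. Value is maximum BP fall over 4 h versus vehicle-treated controls, averaged over four or more animals.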

For assay [6], the system named is Rattus norvegicus. Briefly: Tested for in vivo Antihypertensive activity in DOCA rat by giving peroral dose of 10 mg/kg. The class given is functional. As to conditions: route oral. The method in brief: as §1
The test system of assay [7] is Rattus norvegicus. The assay is described as follows: Tested for in vivo Antihypertensive activity in DOCA rat by giving peroral dose of 1 mg/kg. The class given is functional. Conditions: route oral. In short, it runs like this:
as §1

Assay [8] has as its system Rattus norvegicus. The assay is described as follows: Tested for in vivo Antihypertensive activity in DOCA rat by giving peroral dose of 3 mg/Kg. In kind it is functional. The method in brief: as §1
In assay [9] the test system is Rattus norvegicus. The assay is described as follows: In vivo potentiation of ANF induced hypotension in rat, following subcutaneous dose of 30 mg/kg. In kind it is functional. The method in brief: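 Conscious male SHR (270–300 g) had caudal artery and jugular vein cannulae placed under ether. After at least 90 min of stabilization, ANF 103-125 or 99-126 was given as an iv bolus at a submaximal dose. 60–90 min later, drug or vehicle (0.2% aqueous methylcellulose with 20% Tris-HCl) was given sc. ANF was repeated 15 min after dosing, and the response was compared with vehicle controls. Values are means of four or more animals.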

The subject of assay [10] is Rattus norvegicus. The assay is described as follows: Tested for in vivo Antihypertensive activity in DOCA rat by giving subcutaneous dose of 1 mg/kg. The class given is functional. The method in brief:
as §1

In assay [11] the test system is Rattus norvegicus. Briefly: Ttested for in vivo Antihypertensive activity in DOCA rat by giving subcutaneous dose of 0.1 mg/kg. In kind it is functional. In short, it runs like this:
as §1

Regarding `CSCC[C@@H](NC(=O)[C@H](CSC(=O)c1ccccc1)Cc1ccccc1)C(N)=O`, the results for the Delta blood pressure in the assay with Rattus norvegicus [1], with Rattus norvegicus [2] and with Rattus norvegicus [3] were 0 mmHg, 52 mmHg and 19 mmHg, respectively.

For orientation: pIC50 means −log10 of the IC50, conventionally taken in molar units. A lower pIC50 goes with a high IC50. Take `CSCC[C@@H](NC(=O)[C@H](CS)CCc1ccccc1)C(=O)O`: the pIC50 was below 6.00 in assay [4] and below 6.52 against Neprilysin. Moreover, the Delta blood pressure in the assay on Rattus norvegicus [5] is 6 mmHg.

Take `CCOC(=O)[C@@H](CCSC)NC(=O)[C@@H](CSC(C)=O)Cc1ccccc1C`: the pIC50 in assay [4] was 6.60; on Neprilysin, below 6.52. The Delta blood pressure in the assay on Rattus norvegicus [6] worked out at 70 mmHg; in the assay with Rattus norvegicus [7] it was 27 mmHg; in the assay with Rattus norvegicus [8], 48 mmHg; with Rattus norvegicus [9] it was 36 mmHg.

Take `CCSC[C@@H](NC(=O)[C@@H](CS)Cc1ccccc1)C(=O)O`: the figures for the pIC50 (in [4]; against Neprilysin) were 7.55 and 8.62, respectively. Further, the Delta blood pressure is recorded as 61 mmHg with Rattus norvegicus [6], 22 mmHg with Rattus norvegicus [10], 21 mmHg in the assay with Rattus norvegicus [11] and 19 mmHg in the assay on Rattus norvegicus [9].
